Measurements reported in ChEMBL document CHEMBL4371088, “Analysis of chain length, substitution patterns, and unsaturation of AM-404 derivatives as 20S proteasome stimulators” (Bioorg Med Chem Lett, 2019).

Columns and labels:
[1] = Solubility of the compound in DMSO; format: physicochemical
HEK-293T [2] = test: Cytotoxicity against HEK293T cells at 25 to 50 uM after 24 hrs by LDH assay; conditions: human
20S proteasome = test: Stimulation of human 20S proteasome using 11 amino acid FRET peptide as substrate measured every 2 mins over 1 hr by FRET assay; format: protein-complex assay
In short: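 Purified human 20S core particle is incubated with an 11-residue reporter peptide carrying a FRET pair, with or without stimulator. The peptide hydrolysis rate is calculated and expressed as percent increase over the basal (unstimulated) rate. EC50 comes from concentration-response curves.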

HEK-293T [3] = test: Cytotoxicity against HEK293T cells up to 50 uM after 16 hrs by Celltiter-Glo luminescence assay; format: cell-based; conditions: human
In short: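 HEK-293T cells exposed for 16 hrs to varying concentrations of stimulator before toxicity was assessed.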

[4] = target: 20S proteasome (Homo sapiens) (UniProt P49721+P20618+P28074+P28062+P28065+P28072+P25786+P25787+P25788+P25789+P28066+P60900+O14818+Q8TAA3+P40306+A5LHX3+P49720+P28070+Q99436); test: Stimulation of human 20S proteasome at EC50 using 11 amino acid FRET peptide as substrate measured every 2 mins over 1 hr by FRET assay relative to control; format: protein-complex assay
In short: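 Purified human 20S core particle incubated with an 11-residue reporter peptide carrying a FRET pair. Hydrolysis rate of the peptide is calculated with and without stimulator and expressed as percent increase over basal hydrolysis.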

CCCCCC/C=C\CCCCC/C=C/C(=O)O
solubility [1]: Insoluble

CCCCCCCC/C=C\CCCCCCCC(=O)Nc1ccc(O)cc1
Activity (HEK-293T [2]): Non-Toxic | EC50 (20S proteasome): 35 µM | Activity (HEK-293T [3]): Non-Toxic | Activity [4]: 400%

CCCCCCCC/C=C\CCCCC/C=C/C(=O)Nc1ccc(O)cc1
Activity (HEK-293T [2]): Non-Toxic | EC50 (20S proteasome): 24 µM | Activity (HEK-293T [3]): Non-Toxic | Activity [4]: 500%

CCCCC/C=C\C/C=C\C/C=C\C/C=C\CCCC(=O)Nc1ccc(O)cc1
Activity (HEK-293T [2]): Non-Toxic | EC50 (20S proteasome): 28 µM | Activity (HEK-293T [3]): Toxic | Activity [4]: 1000%

CCCCCCCC/C=C\CCCCC/C=C/C(=O)O
solubility [1]: Insoluble
